Published values of several laboratories.
Each line is one published result; the experiments were not run side by side.
CA9: Carbonic anhydrase 9 (CA9, Homo sapiens, UniProt Q16790)
Pancreatic alpha-amylase: Pancreatic alpha-amylase (Homo sapiens, UniProt P04746)
PADI4: Protein-arginine deiminase type-4 (PADI4, Homo sapiens, UniProt Q9UM07)
MAOB: Amine oxidase [flavin-containing] B (MAOB, Homo sapiens, UniProt P27338)
GLO1: Lactoylglutathione lyase (GLO1, Homo sapiens, UniProt Q04760)
CHRM4: Muscarinic acetylcholine receptor M4 (CHRM4, Homo sapiens, UniProt P08173)
ALDH1A3: Retinaldehyde dehydrogenase 3 (ALDH1A3, Homo sapiens, UniProt P47895)
HDAC9: Histone deacetylase 9 (HDAC9, Homo sapiens, UniProt Q9UKV0)
Comt: Catechol O-methyltransferase (Comt, Rattus norvegicus, UniProt P22734)

CS(=O)(=O)Nc1ccc(Nc2nc(-c3cc4cc(Br)ccc4oc3=O)cs2)cc1Oc1ccccc1  IC50 (CA9; enzyme activity, inhibitor): 5740 nM
COc1cc(/C=N/NC(=S)N/N=C\c2ccc(Cl)c(Cl)c2)ccc1Oc1ccnc2cc(Cl)ccc12  IC50 (Pancreatic alpha-amylase; enzyme activity, inhibitor, absorbance): 45700 nM
N=C(CCl)NCCC[C@H](NC(=O)c1cccc(-c2ccc(O)cc2)c1)C(=O)NCc1ccccc1  IC50 (PADI4; enzyme activity, inhibitor, fluorescence; with preincubation): 524 nM
O=C(Nc1cccc(Br)c1)c1ccc2c(c1)C(=O)NC2=O  IC50 (MAOB; enzyme activity, inhibitor): 180 nM
Cc1cc(O)c(-c2ccc([C@@H](C)CN(C)C)cc2)c2c1[nH]c(=O)c1sccc12  IC50 (Cyclin-dependent kinase 18, with cyclin Y (CDK18, Homo sapiens, UniProt Q07002); enzyme activity, inhibitor): > 1000 nM
COc1cc(/C=N/NC(=S)N/N=C/c2ccccc2)ccc1Oc1ccnc2cc(Cl)ccc12  IC50 (Pancreatic alpha-amylase; enzyme activity, inhibitor, absorbance): 46400 nM
O=C(Nc1ccccc1)c1ccc2c(c1)C(=O)NC2=O  IC50 (MAOB; enzyme activity, inhibitor): 3250 nM
NS(=O)(=O)c1ccc(Nc2nc(-c3cc4cc(Br)ccc4oc3=O)cs2)c(Br)c1  IC50 (CA9; enzyme activity, inhibitor): 860 nM
O=C(N[C@@H](CSCc1ccc([N+](=O)[O-])cc1)C(=O)NO)c1ccccc1  IC50 (GLO1; enzyme activity, inhibitor): 952 nM
N=C(CCl)NCCC[C@H](NC(=O)c1ccc2cc(O)ccc2c1)C(=O)NCc1ccccc1  IC50 (PADI4; enzyme activity, inhibitor, fluorescence; with preincubation): 240 nM
COc1cc(/C=N/NC(=S)N/N=C/c2ccc(N(C)C)cc2)ccc1Oc1ccnc2cc(Cl)ccc12  IC50 (Pancreatic alpha-amylase; enzyme activity, inhibitor, absorbance): 50000 nM
CCCNS(=O)(=O)Nc1ncnc(OCCOc2ncc(Br)cn2)c1-c1ccc(Br)cc1  IC50 (Endothelin receptor type B (EDNRB, Homo sapiens, UniProt P24530); ligand displacement, radioligand; cell membranes): 1370 nM
CN1CCC(CNc2ccc3ncc(-c4cccc(OC(F)(F)F)c4)n3n2)CC1  IC50 (Histamine H1 receptor (HRH1, Homo sapiens, UniProt P35367); calcium signal, antagonist): 8450 nM
N=C(CCl)NCCC[C@H](NC(=O)c1ccc2cc(O)ccc2n1)C(=O)NCc1ccccc1  IC50 (PADI4; enzyme activity, inhibitor, fluorescence; with preincubation): 560 nM
O=C(CCNC(=O)CNC(=O)CC(c1ccccc1)(c1ccccc1)c1ccccc1)NC[C@@H]1CCCN(Cc2ccc(F)nc2)C1  IC50 (CHRM4; ligand displacement, radioligand; cell membranes): > 30000 nM
CN(C)c1ccc2cc(C(=O)N[C@@H](CCCNC(=N)CCl)c3nc4ccccc4[nH]3)ccc2c1  IC50 (PADI4; enzyme activity, inhibitor, fluorescence; with preincubation): 1060 nM
Cc1ccc(-c2ccc(C=O)cc2)c(C)c1  IC50 (ALDH1A3; enzyme activity, inhibitor): 110 nM
O=C(NO)c1ccc(Cn2cnc3c(Nc4cccc([N+](=O)[O-])c4)ncnc32)cc1  IC50 (HDAC9; enzyme activity, inhibitor): 677 nM
COc1ccc(N(Cc2csc(-c3ccccc3)n2)C(=O)CCCCCC(=O)NO)cc1  IC50 (HDAC9; enzyme activity, inhibitor): > 10000 nM
O=C(O)c1cc(O)c(O)c(O)c1  IC50 (Comt; enzyme activity, inhibitor): 709000 nM
Cc1ccc(-c2ccccc2C=O)c(C)c1  IC50 (ALDH1A3; enzyme activity, inhibitor): 43500 nM
O=C(Nc1ccc(F)c(Br)c1)c1ccc2c(c1)C(=O)NC2=O  IC50 (MAOB; enzyme activity, inhibitor): 11 nM
COc1cc(/C=N/NC(=S)N/N=C/c2ccc(F)cc2)ccc1Oc1ccnc2cc(Cl)ccc12  IC50 (Pancreatic alpha-amylase; enzyme activity, inhibitor, absorbance): 54300 nM
O=C(Nc1ccc(Cl)c(F)c1)c1ccc2c(c1)C(=O)NC2=O  IC50 (MAOB; enzyme activity, inhibitor): 29 nM
COc1ccc(N(Cc2csc(-c3ccc(C)cc3)n2)C(=O)CCCCCC(=O)NO)cc1  IC50 (HDAC9; enzyme activity, inhibitor): > 10000 nM
O=C(CCNC(=O)CNC(=O)CC(c1ccccc1)(c1ccccc1)c1ccccc1)NC[C@H]1CCCN(Cc2ccc(F)cc2)C1  IC50 (CHRM4; ligand displacement, radioligand; cell membranes): 13500 nM
COc1cc(/C=N/NC(=S)NN=Cc2cccs2)ccc1Oc1ccnc2cc(Cl)ccc12  IC50 (Pancreatic alpha-amylase; enzyme activity, inhibitor, absorbance): 60000 nM
N=C(CCl)NCCC[C@H](NC(=O)c1cccc(NC(=O)c2cc3c(s2)CCC3)c1)C(=O)NCc1ccccc1  IC50 (PADI4; enzyme activity, inhibitor, fluorescence; with preincubation): 454 nM
Cc1ccc(-c2cccc(C=O)c2)c(C)c1  IC50 (ALDH1A3; enzyme activity, inhibitor): 14900 nM
N=C(CCl)NCCC[C@H](NC(=O)c1ccc2cc(Br)ccc2c1)C(=O)NCc1ccccc1  IC50 (PADI4; enzyme activity, inhibitor, fluorescence; with preincubation): 393 nM
COc1cc(/C=N/NC(=S)N/N=C/c2ccc(C=O)cc2)ccc1Oc1ccnc2cc(Cl)ccc12  IC50 (Pancreatic alpha-amylase; enzyme activity, inhibitor, absorbance): 58700 nM
O=C(N[C@@H](CSCc1nc2cc([N+](=O)[O-])ccc2[nH]1)C(=O)NO)c1ccccc1  IC50 (GLO1; enzyme activity, inhibitor): 454000 nM
N=C(CCl)NCCC[C@H](NC(=O)c1cccc(-c2ccc(B(O)O)cc2)c1)C(=O)NCc1ccccc1  IC50 (PADI4; enzyme activity, inhibitor, fluorescence; with preincubation): 708 nM
O=C(Nc1ccc(F)c(Cl)c1)c1ccc2c(c1)C(=O)NC2=O  IC50 (MAOB; enzyme activity, inhibitor): 15 nM
O=C(O)CC(O)(CC(=O)O)C(=O)O  IC50 (Comt; enzyme activity, inhibitor): 947000 nM
CS(=O)(=O)Nc1ccc(Nc2nc(-c3cc4ccccc4oc3=O)cs2)cc1Oc1ccccc1  IC50 (CA9; enzyme activity, inhibitor): 1690 nM
N=C(CCl)NCCC[C@H](NC(=O)c1cccc(-c2ccc(O)cc2)c1)c1nc2ccccc2[nH]1  IC50 (PADI4; enzyme activity, inhibitor, fluorescence; with preincubation): 426 nM
COc1cc(/C=N/NC(=S)NN=Cc2ccncc2)ccc1Oc1ccnc2cc(Cl)ccc12  IC50 (Pancreatic alpha-amylase; enzyme activity, inhibitor, absorbance): 49700 nM
O=C1Nc2ccc(I)cc2/C1=C/c1cc(Br)c(O)c(Br)c1  IC50 (Dual specificity tyrosine-phosphorylation-regulated kinase 4 (DYRK4, Homo sapiens, UniProt Q9NR20); enzyme activity, inhibitor): 4940 nM
